Consider 22 compounds from ChEMBL document CHEMBL1157696, “New oxapolycyclic cage amines with NMDA receptor antagonist and trypanocidal activities” (Bioorg Med Chem, 2010).

In experiment [1] the target is Glutamate NMDA receptor. In words: Antagonist activity at NMDA receptor in rat cerebellar granule neurons assessed as inhibition of glutamate-induced increase in intracellular calcium level by fluorometric assay. Type of experiment: functional, cell-based. Summed up: (§1)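 Primary cerebellar granule neuron cultures on poly-L-lysine-coated glass coverslips, used after 7–14 days in vitro. Cells loaded with 6 µM Fura-2 AM for 45 min, then read fluorometrically in Locke-Hepes buffer at 37 °C under mild agitation. Cumulative increasing compound concentrations added after glutamate (100 µM, with 10 µM glycine) or NMDA challenge. Inhibition percentages fitted by variable-slope non-linear regression. At least three experiments on three culture batches.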
On the technique in general: Calcium flux is commonly read through the fluorescence of an indicator in the cells.

The target of experiment [2] is Glutamate NMDA receptor. As to the kind of experiment: Antagonist activity at NMDA receptor in rat cerebellar granule neurons assessed as inhibition of NMDA-induced increase in intracellular calcium level by fluorometric assay. Type of experiment: functional, cell-based. An outline of the steps:
as §1

Experiment [3] has as its system Trypanosoma brucei. As to the kind of experiment: Trypanocidal activity against Trypanosoma brucei 427 bloodstream form assessed as decrease in cell density at 5 ug/mL after 48 hrs by hemocytometry. Type of experiment: functional, organism-based.
The species entered for experiment [4] is Mus musculus. As to the kind of experiment: Inhibition of MAO in mouse cortex at 10 uM by tube luminometry. An outline of the steps:
(§2)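 MAO-Glo luminescent assay of non-specific MAO activity. Enzyme source was a crude mitochondrial preparation from NIH Swiss mouse cortex. Compounds tested at 10 and 50 µM.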

Experiment [5] is filed under the species Mus musculus. In words: Inhibition of MAO in mouse cortex at 50 uM by tube luminometry. Summed up:
as §2

The test system of experiment [6] is Trypanosoma brucei. As to the kind of experiment: Trypanocidal activity against Trypanosoma brucei 427 bloodstream form assessed as decrease in cell density after 48 hrs by hemocytometry. It counts as functional, organism-based. Particulars: Trypanosoma brucei, 427, 48 h. An outline of the steps: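 Bloodstream-form T. brucei strain 427 kept at 37 °C in modified Iscove's medium, pH 7.4. Parasites grown 48 h across a range of drug concentrations, starting at 0.5 × 10⁴ cells/mL. Densities counted by hemocytometer and expressed as percent of control growth to derive IC50 and IC90. Performed in triplicate.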

In experiment [7] the test system is Trypanosoma brucei. As to the kind of experiment: Ratio of compound to amantadine activity against Trypanosoma brucei 427 bloodstream form. It counts as functional.

Molecules are shown by their SMILES. The source made the active and inactive calls. No cut-off for these calls is given here.

Consider `c1ccc(CCNC23CC4CC(CC(C2)c2ccccc24)O3)cc1`, for which the IC50 (commonly the concentration that inhibits the measured activity by half) in experiment [1] was greater than 500 µM; in experiment [2], greater than 200 µM. The outcome in experiment [3] was inactive.

Take `CN(C)C12CC3CC(CC(C1)c1ccccc13)O2`: the IC50 in experiment [1] worked out at 39 µM; in experiment [2] it was 3.8 µM. The outcome in experiment [3] was inactive.

In the case of `C#CCN(CC#C)C12CC3CC(CC(C1)c1ccccc13)O2`, the results for the IC50 in experiment [1] and in experiment [2] were greater than 500 µM and greater than 200 µM, respectively. Also, the inhibition result in experiment [4] and in experiment [5] was “inactive” throughout. For the same compound, the result in experiment [3] was inactive.

With `CN(Cc1ccccc1)C12CC3CC(CC(C1)c1ccccc13)O2`, the IC50 in experiment [1] was greater than 500 µM; in experiment [2] it was greater than 200 µM. Moreover, in experiment [3], the result was inactive.

With `c1ccc(CNC23CC4CC(CC(C2)c2ccccc24)O3)cc1`, the IC50 in experiment [1] is greater than 500 µM; in experiment [2], greater than 200 µM. In experiment [3], the outcome was inactive.

Consider `CN(C)C12CC3CC(C)(CC(C1)c1ccccc13)O2`, for which the IC50 is 7.7 µM in experiment [1] and 3.9 µM in experiment [2]. Moreover, the result in experiment [3] was inactive.

As for `C#CCN(CC#C)C12CC3CC(CC)(CC(C1)c1ccccc13)O2`, the IC50 in experiment [1] is greater than 500 µM; in experiment [2], greater than 200 µM; in experiment [6], 14.6 µM. The inhibition result in experiment [4] and in experiment [5] was “inactive” in each case. In experiment [6], the IC90 (commonly the point of the concentration-response curve where the effect stands at 90%) amounted to 24.1 µM. The Ratio result in experiment [7] is recorded as “>=10”.

For the compound `CC12CC3CC(C)(C1)CC(N)(C3)C2` [MEMANTINE], in experiment [6], the IC50 came to 13.8 µM and the 90% effect concentration (IC90) amounted to 21.4 µM.

As for `C#CCNC12CC3CC(CC(C1)c1ccccc13)O2`, the IC50 was 115 µM in experiment [1] and 34 µM in experiment [2]. Moreover, the inhibition result in experiment [4] and in experiment [5] was “inactive” throughout. Also, the result in experiment [3] was inactive.

As to `CC12CC3CC(N)(CC(C1)c1ccccc13)O2`, the figures for the IC50 in experiment [1] and in experiment [2] were 167 µM and 98 µM, respectively. The result in experiment [3] was inactive.

For the compound `NC(=O)CNC12CC3CC(CC(C1)c1ccccc13)O2`, the IC50 in experiment [1] was greater than 500 µM; in experiment [2] it was greater than 200 µM. Besides, the inhibition result in experiment [4] and in experiment [5] was “inactive” in each case. In experiment [3], the outcome was inactive.

Take `NC12CC3CC(CC(C1)c1ccccc13)O2`: the IC50 worked out at 408 µM in experiment [1] and 35 µM in experiment [2]. In experiment [3], the result was inactive.

`CCC12CC3CC(NCc4ccccc4)(CC(C1)c1ccccc13)O2`: the IC50 in experiment [1] was greater than 500 µM; in experiment [2] it was greater than 200 µM; in experiment [6], 13.9 µM. Moreover, the IC90 in experiment [6] was determined as 19.9 µM. Further, in experiment [7], the Ratio result was “>=10”.

Turning to `CC(N)C12CC3CC(CC(C3)C1)C2` (stereo not given) [RIMANTADINE], the IC90 in experiment [6] came out at 14 µM.

Consider `C#CCNC12CC3CC(CC)(CC(C1)c1ccccc13)O2`, for which the IC50 in experiment [1] was greater than 500 µM; in experiment [2] it was greater than 200 µM; in experiment [6] it was 15.2 µM. Moreover, the inhibition result in experiment [4] and in experiment [5] was “inactive” in each case. Besides, the IC90 in experiment [6] was determined as 25.6 µM. The Ratio result in experiment [7] is recorded as “>=10”.

On to `CCN(CC)C12CC3CC(CC(C1)c1ccccc13)O2`, for which the results for the half-inhibitory concentration (IC50) in experiment [1] and in experiment [2] were 96 µM and 14 µM, respectively.

Consider `CCN(CC)C12CC3CC(C)(CC(C1)c1ccccc13)O2`, for which the figures for the IC50 in experiment [1] and in experiment [2] were 22 µM and 7.7 µM, respectively. Also, the outcome in experiment [3] was inactive.

As to `c1ccc2c(c1)C1CC3CC2CC(N2CCCCC2)(C1)O3`, the IC50 in experiment [1] was determined as 168 µM; in experiment [2], 30 µM.

`C#CCN(C)[C@H](C)Cc1ccccc1`: in experiment [4], the inhibition (usually the drop in the measured response relative to a control, in per cent) was found to be 85.5%.

For `CCC12CC3CC(N)(CC(C1)c1ccccc13)O2`, the IC50 was greater than 500 µM in experiment [1] and greater than 200 µM in experiment [2]. The outcome in experiment [3] was inactive.

As for `c1ccc(CN(Cc2ccccc2)C23CC4CC(CC(C2)c2ccccc24)O3)cc1`, the IC50 in experiment [1] was greater than 500 µM; in experiment [2], greater than 200 µM. Also, the result in experiment [3] was inactive.

For the compound `CNC12CC3CC(CC(C1)c1ccccc13)O2`, the IC50 in experiment [1] worked out at 28 µM; in experiment [2], 6 µM. Moreover, the result in experiment [3] was inactive.
